Data set [1] addresses Sodium channel protein type 3 subunit alpha (Homo sapiens, UniProt Q9NY46). Kind of data set: Inhibition of human Nav1.3 expressed in CHO cells assessed as reduction in peak inward current by manual whole cell patch clamp electrophysiology assay. The class given is cell-based. (In general: The patch-clamp technique gives a direct electrical read-out from membranes.)
Data set [2] deals with Sodium channel protein type 1 subunit alpha (Homo sapiens, UniProt P35498). Kind of data set: Inhibition of human Nav1.1 expressed in HEK293 cells assessed as reduction in peak inward current by manual whole cell patch clamp electrophysiology assay. It is filed as cell-based.
Data set [3] is described as follows: Unbound plasma concentration in C57BL/6 mouse model of histamine-induced scratching at 30 mg/kg, po administered 4 hrs prior to histamine challenge. It is filed as ADME, organism-based. To be noted: in vivo. In a few lines: (§1)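 Mice were dosed orally with vehicle, diphenhydramine (30 mg/kg, n = 8) or test article at 30 (n = 9), 100 (n = 10) or 300 (n = 10) mg/kg; vehicle n = 12. All groups received histamine intradermally. Total scratch bouts were counted, with unbound plasma concentration reported per dose. Statistics: one-way ANOVA with Dunnett's test versus vehicle.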

In data set [4] the target is Voltage-gated inwardly rectifying potassium channel KCNH2 (Homo sapiens, UniProt Q12809).
The target in data set [5] is T1, Sodium channel protein type 9 subunit alpha (Homo sapiens, UniProt Q15858). As to the kind of experiment: Inhibition of human Nav1.7 at resting/closed state expressed in HEK293 cells at -140 mV holding potential by manual whole cell patch clamp electrophysiology assay. It is filed as cell-based.
Data set [6] has as its target T2, Cytochrome P450 2C9 (Homo sapiens, UniProt P11712).
A short description of data set [7]: Oral bioavailability in Harlan rat at 10 mg/kg by LC-MS/MS analysis. It is filed as ADME, organism-based. To be noted: in vivo. The procedure, abridged:
(§2)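 Male fed rats. The IV dose was given in 100% DMSO. The oral dose was given in 1% Tween 80, 2% HPMC, 97% water/NaOH (pH 8.5).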

A short description of data set [8]: Unbound plasma concentration in C57BL/6 mouse model of histamine-induced scratching at 100 mg/kg, po administered 4 hrs prior to histamine challenge. It is filed as ADME, organism-based. To be noted: in vivo. The procedure, abridged:
as §1

In data set [9] the target is Sodium channel protein type 9 subunit alpha (Mus musculus, UniProt Q62205). As to the kind of experiment: Inhibition of Nav1.7 in C57BL/6 mouse DRG neurons assessed as reduction in native TTX-S current amplitude by manual patch clamp electrophysiology assay.
A further data set is described as follows: physchem. To be noted: fasted state simulated intestinal fluid, pH 6.8.
Data set [10] in a line: Free plasma concentration in naive C57BL/6 mouse assessed as effect on basic locomotor movement at 30 mg/kg, po measured after 4 hrs for 60 mins by open field test. It is filed as ADME, organism-based. To be noted: in vivo. In a few lines: (§3)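 Naive mice were dosed orally with vehicle or test article at 30, 100 or 300 mg/kg (n = 10 per group). Total basic movement in an open-field arena was recorded after dosing, and unbound plasma concentration was reported per dose.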

Data set [11] concerns the target Sodium channel protein type 9 subunit alpha (Rattus norvegicus, UniProt O08562). As to the kind of experiment: Inhibition of rat Nav1.7 expressed in HEK293T cells incubated for 3 to 5 mins at -125 mV holding potential by electrophysiology assay. The class given is cell-based.
Another data set in a line: in vitro. The conditions noted are these: human, liver microsomes. (In general: Liver microsomes are vesicles of endoplasmic reticulum, rich in cytochrome P450 enzymes.)
The target in the next data set is Bile salt export pump (Homo sapiens, UniProt O95342). As to the kind of experiment: Inhibition of human BSEP in plasma membrane vesicles after 10 mins in presence of [3H]-taurocholate by topcount based transport assay. It is filed as cell membranes.
Data set [12] is described as follows: Toxicity in C57BL/6 mouse assessed as reduction in locomotor activity at 100 mg/kg, po for 4 hrs by open field test. The conditions noted are these: in vivo.
The target of data set [13] is T2, Cytochrome P450 2C9. The source holds these as a separate data set.
Data set [14] addresses T1, Sodium channel protein type 9 subunit alpha. As to the kind of experiment: Inhibition of human Nav1.7 expressed in HEK293 cells incubated for 3 to 5 mins at -125 mV holding potential by electrophysiology assay. The class given is cell-based.
Data set [15] in a line: AUC (infinity) in Harlan rat at 10 mg/kg, po by LC-MS/MS analysis. The class given is ADME, organism-based. Also on record: dose 10 mg/kg, route oral, time infinity. The conditions noted are these: in vivo. The procedure, abridged: as §2
Data set [16] is described as follows: Free plasma concentration in naive C57BL/6 mouse assessed as effect on basic locomotor movement at 300 mg/kg, po measured after 4 hrs for 60 mins by open field test. It is filed as ADME, organism-based. To be noted: in vivo. The procedure, abridged: as §3

Here are results for one compound from ChEMBL document CHEMBL4428053, “Application of a Parallel Synthetic Strategy in the Discovery of Biaryl Acyl Sulfonamides as Efficient and Selective NaV1.7 Inhibitors” (J Med Chem, 2016).

One may read the IC50 as the concentration that inhibits the measured activity by half. As a reminder, the Ki is a dissociation constant, usually derived from enzyme kinetics or from competition with a known ligand. A low value points to a stronger hold on the target. In general, bioavailability refers to the share of a dose that reaches the circulation, judged against a reference dose that is usually intravenous. Read a low bioavailability as poor availability. What is called solubility (thermodynamic) is solubility found after equilibrating the solid with the medium. A word on the microsomal CLint: it is a measure of how fast metabolising enzymes remove a compound, apart from limits set by blood flow. Low values mean greater metabolic stability, high ones faster metabolism. In general, AUC(0-inf) refers to the area under the concentration-time curve extrapolated to infinity. Read a high AUC(0-inf) as high exposure.

Values after ≈ are worked out from the molar mass of the structure shown.

T2 sequence (P11712 whole entry): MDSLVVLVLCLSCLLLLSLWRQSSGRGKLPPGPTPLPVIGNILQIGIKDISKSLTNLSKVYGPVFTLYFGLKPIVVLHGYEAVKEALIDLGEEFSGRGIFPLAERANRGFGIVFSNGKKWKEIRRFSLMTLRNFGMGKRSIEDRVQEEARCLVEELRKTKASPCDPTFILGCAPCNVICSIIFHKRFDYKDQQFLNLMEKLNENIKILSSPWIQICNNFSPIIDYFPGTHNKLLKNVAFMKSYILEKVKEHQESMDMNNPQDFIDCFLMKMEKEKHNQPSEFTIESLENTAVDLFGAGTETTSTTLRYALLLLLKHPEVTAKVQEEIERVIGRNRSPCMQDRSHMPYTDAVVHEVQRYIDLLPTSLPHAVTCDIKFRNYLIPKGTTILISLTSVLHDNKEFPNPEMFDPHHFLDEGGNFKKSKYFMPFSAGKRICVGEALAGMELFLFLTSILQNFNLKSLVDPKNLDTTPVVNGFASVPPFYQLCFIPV
T1 sequence (Q15858 whole entry): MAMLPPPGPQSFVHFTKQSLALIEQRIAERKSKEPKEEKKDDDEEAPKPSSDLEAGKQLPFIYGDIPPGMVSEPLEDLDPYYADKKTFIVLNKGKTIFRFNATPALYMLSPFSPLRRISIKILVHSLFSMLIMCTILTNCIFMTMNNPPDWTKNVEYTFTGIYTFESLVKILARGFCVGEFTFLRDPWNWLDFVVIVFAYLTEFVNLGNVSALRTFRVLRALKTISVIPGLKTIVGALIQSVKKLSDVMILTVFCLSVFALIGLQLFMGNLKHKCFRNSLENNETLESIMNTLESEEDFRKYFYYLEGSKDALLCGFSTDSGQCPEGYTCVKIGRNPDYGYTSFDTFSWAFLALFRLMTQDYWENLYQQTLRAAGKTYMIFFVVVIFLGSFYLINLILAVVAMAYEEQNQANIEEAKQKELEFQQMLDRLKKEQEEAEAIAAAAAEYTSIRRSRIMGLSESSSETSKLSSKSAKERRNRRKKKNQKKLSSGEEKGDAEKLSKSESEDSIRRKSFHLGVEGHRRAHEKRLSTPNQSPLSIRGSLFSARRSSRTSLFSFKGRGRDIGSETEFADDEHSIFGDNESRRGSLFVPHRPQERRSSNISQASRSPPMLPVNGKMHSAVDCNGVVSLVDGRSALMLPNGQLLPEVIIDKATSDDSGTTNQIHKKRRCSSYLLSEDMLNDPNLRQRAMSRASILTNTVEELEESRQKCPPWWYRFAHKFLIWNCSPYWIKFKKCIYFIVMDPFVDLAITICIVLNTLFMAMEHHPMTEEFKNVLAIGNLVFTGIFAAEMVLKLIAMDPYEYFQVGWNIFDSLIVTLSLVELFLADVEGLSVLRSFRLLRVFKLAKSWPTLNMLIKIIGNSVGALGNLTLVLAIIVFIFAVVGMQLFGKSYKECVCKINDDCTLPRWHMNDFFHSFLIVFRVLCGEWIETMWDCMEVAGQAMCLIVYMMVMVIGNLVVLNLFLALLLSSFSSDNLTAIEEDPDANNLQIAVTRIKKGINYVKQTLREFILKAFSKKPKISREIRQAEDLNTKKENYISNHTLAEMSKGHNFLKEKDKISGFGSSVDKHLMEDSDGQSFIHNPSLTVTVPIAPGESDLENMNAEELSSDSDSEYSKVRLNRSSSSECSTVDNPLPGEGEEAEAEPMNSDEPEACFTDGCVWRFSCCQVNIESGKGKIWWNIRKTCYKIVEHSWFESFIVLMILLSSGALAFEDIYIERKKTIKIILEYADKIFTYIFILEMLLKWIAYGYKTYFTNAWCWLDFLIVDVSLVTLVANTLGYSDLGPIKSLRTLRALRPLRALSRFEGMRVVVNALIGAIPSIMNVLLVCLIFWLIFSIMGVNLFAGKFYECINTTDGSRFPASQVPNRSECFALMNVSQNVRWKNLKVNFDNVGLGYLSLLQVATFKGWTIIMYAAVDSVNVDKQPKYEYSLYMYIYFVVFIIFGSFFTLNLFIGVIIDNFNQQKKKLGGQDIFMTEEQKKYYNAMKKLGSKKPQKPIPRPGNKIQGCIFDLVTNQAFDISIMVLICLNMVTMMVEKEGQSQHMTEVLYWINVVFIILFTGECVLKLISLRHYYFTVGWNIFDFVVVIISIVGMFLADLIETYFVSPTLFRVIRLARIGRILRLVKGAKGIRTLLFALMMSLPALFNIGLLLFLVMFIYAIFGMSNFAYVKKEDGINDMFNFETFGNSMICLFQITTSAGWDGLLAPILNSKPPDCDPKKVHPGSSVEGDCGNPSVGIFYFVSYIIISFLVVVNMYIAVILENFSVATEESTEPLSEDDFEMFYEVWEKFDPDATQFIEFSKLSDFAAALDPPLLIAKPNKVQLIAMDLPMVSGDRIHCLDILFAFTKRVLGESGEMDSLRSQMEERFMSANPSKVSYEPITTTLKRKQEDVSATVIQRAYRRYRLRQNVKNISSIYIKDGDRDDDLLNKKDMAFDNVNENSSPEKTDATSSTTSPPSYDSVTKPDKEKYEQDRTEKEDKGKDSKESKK
Sodium channel protein type 9 subunit alpha (Mus musculus, UniProt Q62205), sequence (Q62205 whole entry): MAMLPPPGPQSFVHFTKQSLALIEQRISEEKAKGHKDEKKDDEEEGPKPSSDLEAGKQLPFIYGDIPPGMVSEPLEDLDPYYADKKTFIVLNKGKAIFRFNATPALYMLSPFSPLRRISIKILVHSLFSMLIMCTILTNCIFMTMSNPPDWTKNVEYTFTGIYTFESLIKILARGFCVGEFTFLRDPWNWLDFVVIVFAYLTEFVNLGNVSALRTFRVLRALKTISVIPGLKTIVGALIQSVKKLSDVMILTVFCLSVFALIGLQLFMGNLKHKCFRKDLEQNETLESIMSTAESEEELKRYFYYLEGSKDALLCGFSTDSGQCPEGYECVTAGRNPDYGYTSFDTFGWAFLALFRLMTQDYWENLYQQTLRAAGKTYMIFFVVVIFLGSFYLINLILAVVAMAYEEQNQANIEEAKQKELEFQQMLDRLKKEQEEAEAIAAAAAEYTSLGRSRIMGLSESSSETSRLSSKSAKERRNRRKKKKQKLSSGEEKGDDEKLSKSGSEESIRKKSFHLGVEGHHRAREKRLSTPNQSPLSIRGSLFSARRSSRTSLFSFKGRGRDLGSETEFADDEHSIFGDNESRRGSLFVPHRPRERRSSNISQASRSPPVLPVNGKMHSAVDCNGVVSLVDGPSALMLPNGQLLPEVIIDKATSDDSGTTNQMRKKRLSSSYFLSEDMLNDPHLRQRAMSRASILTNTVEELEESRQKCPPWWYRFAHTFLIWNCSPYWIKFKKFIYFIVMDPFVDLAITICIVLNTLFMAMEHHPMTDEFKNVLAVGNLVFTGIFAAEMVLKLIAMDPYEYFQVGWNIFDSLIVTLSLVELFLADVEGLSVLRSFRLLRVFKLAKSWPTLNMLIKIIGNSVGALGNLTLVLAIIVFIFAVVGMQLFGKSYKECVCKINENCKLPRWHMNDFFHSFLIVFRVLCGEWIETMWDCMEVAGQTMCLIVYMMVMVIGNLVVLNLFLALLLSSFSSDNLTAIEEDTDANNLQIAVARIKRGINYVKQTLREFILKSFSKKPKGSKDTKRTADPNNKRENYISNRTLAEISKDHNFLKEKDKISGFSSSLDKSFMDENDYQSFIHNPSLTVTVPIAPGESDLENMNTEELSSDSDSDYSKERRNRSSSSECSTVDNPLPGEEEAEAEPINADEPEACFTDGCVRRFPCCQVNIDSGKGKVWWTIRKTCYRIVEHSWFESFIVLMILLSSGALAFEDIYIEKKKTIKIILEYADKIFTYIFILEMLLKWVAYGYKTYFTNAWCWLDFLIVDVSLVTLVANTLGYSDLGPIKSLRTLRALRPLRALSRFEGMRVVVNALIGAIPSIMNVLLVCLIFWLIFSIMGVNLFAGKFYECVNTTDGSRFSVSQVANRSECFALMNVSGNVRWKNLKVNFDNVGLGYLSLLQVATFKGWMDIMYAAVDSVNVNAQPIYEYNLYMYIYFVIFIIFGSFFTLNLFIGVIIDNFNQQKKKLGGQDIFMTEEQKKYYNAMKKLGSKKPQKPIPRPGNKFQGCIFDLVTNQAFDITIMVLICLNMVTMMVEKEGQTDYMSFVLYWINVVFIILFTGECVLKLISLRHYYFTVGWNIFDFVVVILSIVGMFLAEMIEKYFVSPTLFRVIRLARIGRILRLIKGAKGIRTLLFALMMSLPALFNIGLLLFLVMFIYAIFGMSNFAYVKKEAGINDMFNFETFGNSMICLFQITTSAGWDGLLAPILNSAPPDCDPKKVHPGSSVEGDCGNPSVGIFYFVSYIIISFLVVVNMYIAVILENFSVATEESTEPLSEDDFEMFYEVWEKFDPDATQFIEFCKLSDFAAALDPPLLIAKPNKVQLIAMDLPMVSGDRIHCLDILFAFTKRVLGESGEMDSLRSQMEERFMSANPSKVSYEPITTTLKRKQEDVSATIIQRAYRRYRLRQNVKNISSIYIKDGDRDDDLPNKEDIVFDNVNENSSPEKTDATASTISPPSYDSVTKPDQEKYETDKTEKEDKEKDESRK

For `COc1cc(C(=O)NS(C)(=O)=O)c(F)cc1-c1cnc(Oc2cc(F)ccc2F)c(Cl)c1`, the IC50 in data set [1] is 12.5 µM; in data set [2] it was 8.5 µM; in [5], more than 30 µM; at Cytochrome P450 2C9 [6], 45.3 µM; in [9], 0.27 µM; in [11] it was 3.69 µM. Also, the IC50 on Bile salt export pump was determined as 13.3 µM; on Cytochrome P450 2C9 [13], 49.6 µM; in [14], 0.069 µM. Besides, the “Cp(f)” value in data set [3] worked out at 294 nM; in data set [8], 1270 nM; in [10], 640 nM; in [16], 3720 nM. Also, the Ki in [4] is more than 30 µM. The same compound gave a bioavailability in [7] of more than 100%. The same compound returned a solubility (thermodynamic) at 24 h in the data set “physchem” of 500 µM (≈ 243 µg/mL). Also, in the data set “in vitro”, the microsomal CLint at 1 µM was determined as 27 µL/min/mg. Further, the Activity entry in data set [12] was “Non-Toxic”. Also, the AUC(0-inf) in [15] was 377 µM·h.
